# An excerpt weighted towards active compounds, which were near 12% of everything screened.
# CHOP inhibitor: inhibitors of CHOP promoter induction, primary screen, cell-based, unfolded protein response, luciferase reporter. CHO-K1 CHOP-promoter luciferase, tunicamycin-induced, 15-18 h. inhibition, % at 10 µM. 220,000 compounds, 3.8% hits. AID 2732, 2010;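 active means compounds that reduced the stress-induced luciferase reporter signal by more than about 70% of percent inhibition, limit read from the data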;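 further: 0% = tunicamycin plus vehicle and 100% = wells without tunicamycin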
# Autophagy HCS: autophagy modulators in MEF cells, primary screen, imaging, high-content, MEF GFP-LC3 | MEF GFP-LC3 puncta imaging; test concentration mostly 10 µM | calls only at 10 µM (by protocol) | 190,000 compounds, 0.98% hits | AID 463193, 2010;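 active means percentage of spot-positive cells more than 3 SD above its plate mean, without a fluorescence outlier flag or 80% toxicity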;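 further: spot-positive cell cutoff set from DMSO-treated cells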
# MT stabilizer: microtubule stabilizers in HeLa cells, primary screen, imaging, high-content imaging; HeLa tubulin immunostaining HCS, 24 h; share of cells brighter than vehicle mean+2SD; % tubulin-high responders, % at 10 µM; 200,000 compounds, 0.83% hits; AID 2205, 2009;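 active means plate Z-score above 3 for both tubulin-high and condensed-nucleus cell shares, with cell loss under 80%, at 10 µM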;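 further: anti alpha tubulin signal scored within the nucleus-defined area of each cell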
# Dynein transport: inhibitors of GR-EGFP nuclear translocation, primary screen, dynein cargo transport inhibitor project, imaging, high-content, 3617.4 mouse cells. z-score, hits read low. 220,000 compounds, 0.47% hits. test concentration mostly 20 µM; stimulated with dexamethasone, 1 µM; active compounds read low;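 active means plate z-score of nuclear minus cytoplasmic receptor signal below a set negative limit, without overly bright fluorescence or cell loss, cut at about -3.5 in these data, passing the limit was not always enough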;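 further: z-score of nuclear minus cytoplasmic ring GR-EGFP intensity difference per well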
#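 medium = tetracycline-free induction medium containing charcoal-stripped FBS | probe or stimulus = dexamethasone, 1.0 µM final | timing = 48 h induction, then 1 h compound, then 30 min agonist, 37 °C | detection = automated 10x imaging of fixed Hoechst-stained cells | read-out basis = nuclear versus cytoplasmic GR-EGFP signal, averaged per well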
# Lmaj promast: Leishmania major promastigote growth inhibition, primary screen; Leishmania major promastigotes, resazurin fluorescence viability; inhibition, % at 10 µM; 200,000 compounds, 9% hits; in the data active means inhibition above about 50%;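 further: promastigotes grown with compound for 44 hours at 28 °C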
# bCat nuc transl: modulators of beta-catenin nuclear translocation, primary screen, imaging, HeLa cells, immunofluorescence, high-content. nuclear translocation activity, % at 5 µM. 190,000 compounds, 0.3% hits;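 active means nuclear translocation activity above 50% at 5 µM, with a well cell count of 50 or more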;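 further: per-cell ratio of nuclear to cytoplasmic median beta-catenin stain intensity; plate controls were DMSO negative control for no effect and GSK-3 inhibitor IX positive control for full effect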
#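 Signal – beta-catenin immunofluorescence imaging with DAPI · Test system – human HeLa cell line · Dosing – 5 µM primary single dose, 0.1% DMSO, 0.02–20 µM confirmation series · Measure – % activation, nuclear-to-cytoplasmic median beta-catenin signal ratio per cell · Incubation – 24 h compound exposure at 37°C, 5% CO2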
# An asterisk follows results filed as active; i = inactive; . = not tested or not shown; + = active, no number.
SMILES,CHOP inhibitor,Autophagy HCS,MT stabilizer,Dynein transport,Lmaj promast,bCat nuc transl
COCCn1c(C)cc(C(=O)COC(=O)c2ccc([N+](=O)[O-])o2)c1C,12,i,5,1.1,75*,1
S=C(Nc1ccc(Oc2ccccc2)cc1)NC1CCCCCC1,37,i,3,-0.4,16,-1
Cc1cccc(NC(=S)N(CCCN2CCOCC2)C(C)c2cc3ccccc3o2)c1 (centres undefined),12,i,3,1.1,81*,-1
O=C(Cn1cc(C(=O)c2ccco2)c2ccccc21)NC1CCCC1,22,i,4,-0.84,10,4
O=C(c1ccc2ccccc2c1)N1CCN(c2ccc(O)cc2)CC1,16,i,2,-1.2,90*,2
CC(C)CCNC(=O)CN(C(=O)CCC(=O)Nc1ccccn1)c1ccc(F)c(Cl)c1,26,i,2,-0.76,95*,-2
CC1=CC(C)(C)N(C(=O)CCl)c2cc(C)ccc21,59,i,3,-0.84,2,1
Cc1ccc(-c2cc3nc(-c4ccccc4)cc(N4CCC5(CC4)OCCO5)n3n2)cc1,7,i,3,0.66,56*,1
COc1ccc(-n2c(=S)[nH]c3ncccc3c2=O)cc1,12,.,.,-0.16,.,0
Cc1cc(Cl)ccc1OCC(=O)n1cc(C(=O)c2cc(Cl)ccc2O)cn1,77*,i,2,-1,-12,0
O=C(C1CCCN1S(=O)(=O)c1ccc(Cl)cc1)N1CCOCC1 (centres undefined),74*,i,3,0.69,-4,.
Cc1ccc(C)c(NC(=S)NC(NC(=O)OCc2ccccc2)C(Cl)(Cl)Cl)c1 (centres undefined),92*,i,4,-0.52,58*,-2
COc1cc(/C=C2\CC/C(=C\c3cc(OC)c(OC)c(OC)c3)C2=O)cc(OC)c1OC,15,i,5,0.076,96*,.
O=C(CCC1CCCCC1)NCc1ccccn1,-7,i,2,-1.2,-3,1
CNCc1c(OCc2ccccc2F)ccc2ccccc12,-4,i,3,0.69,56*,3
COc1ccccc1/C=C/C(=O)c1ccc(Cl)cc1,62,i,4,-0.62,86*,0
COc1ccccc1NC(=O)Cn1cnc2sc(C)c(S(=O)(=O)N3CCCCC3)c2c1=O,-11,i,3,-0.5,-5,-2
COc1cc(/C=C2/NC(=O)N(Cc3ccccc3F)C2=O)ccc1Oc1ccc([N+](=O)[O-])cn1,0,i,2,1.3,80*,-2
O=C(Nc1ccc(N2CCCCC2)cc1)c1ccc(F)cc1F,-15,.,.,-0.0016,.,-2
C=CCn1c(C)cc(C2=NNC(=NC(C)(C)C)SC2)c1C,63,i,2,0.17,15,0
CCc1ccc(NC(=S)N2CCNC(=O)C2CC(=O)OC)cc1 (centres undefined),-3,i,2,0.46,-8,-6
CCN(CC)C(=O)NC1CCCCCCC1,23,i,4,-0.86,10,-3
COc1ccc(Cn2nc(-c3ccccc3)c(N3CCCCC3)cc2=O)cc1,74*,i,2,0.7,22,0
O=C(/C=C1\C(=O)Nc2ccccc21)/C=C1\C(=O)Nc2ccccc21,-78,.,.,-4.4*,.,25
C(=N\Nc1nc(N2CCOCC2)nc(N2CCOCC2)n1)/c1ccco1,6,i,3,-0.17,-5,0
SMILES,CHOP inhibitor,Autophagy HCS,MT stabilizer,Dynein transport,Lmaj promast,bCat nuc transl
O=c1c(/C=N/Nc2ccccc2)c(Sc2nnnn2-c2ccccc2)nc2ccccn12,0,+,3,-2.2,9,-1
CCOC(=O)c1sc(-c2ccc(Cl)cc2)nc1O,10,.,.,-0.13,.,-4
O=C1N=C(N2CCCC2C(=O)O)S/C1=C\c1ccco1 (centres undefined),-3,i,2,0.28,-4,-2
CCOc1ccc(/C=C2\CCc3ccccc3C2=O)cc1,10,.,.,-0.78,.,0
Cc1ccc(NC2=NCC(Cc3ccc(Br)cc3)S2)cc1 (centres undefined),74*,i,8,0.63,30,-2
Cc1ccc(-c2nnc(SCc3ccccc3F)o2)cc1,75*,i,3,-0.78,-10,.
CCc1nnc(NS(=O)(=O)c2ccc(N/C=C\C(=O)c3ccc(C)cc3)cc2)s1,-9,i,3,-0.78,-8,-4
NNc1nc(N)c2c(n1)-c1ccccc1CC21CCCC1,45,i,5,-0.082,100*,4
c1ccc(COc2ccc(OCCN3CCCC3)cc2)cc1,-26,i,2,-0.45,100*,-1
CSc1cccc(CN2CCN(Cc3ccccc3)C(CCO)C2)c1 (centres undefined),16,i,3,0.46,84*,0
Cc1ccc(NC(=O)COC(=O)c2ccc3c(c2)C(=O)N(CCc2ccccc2)C3=O)c(C)c1,78*,i,3,-0.48,-7,2
CCOC(=O)C1=C(C)C/C(=N\NC(=O)c2ccccc2O)CC1,9,.,.,1.1,.,0
COC(=O)c1cccc(NC(=O)Nc2ccc(Cl)c(Cl)c2)c1,31,i,1,-0.54,87*,-1
O=C(Nc1ccccc1)c1ccc(CN2CCC(Cc3ccccc3)CC2)cc1,.,i,2,-0.9,2,.
CCc1ccc(OCC(=O)N/N=C/c2cc([N+](=O)[O-])ccc2N2CCCCCC2)cc1,14,i,3,0.58,100*,0
COc1ccc(CN2CCC(CO)(CCOc3ccccc3)CC2)cc1C,32,i,4,-1.2,85*,0
CCN(CC)c1ccc(NC(=O)C(C)C)cc1,-6,i,2,0.71,-4,-3
FC(F)(F)c1cc(-c2ccccc2)nc2nc(N3CCOCC3)sc12,41,i,3,-0.9,46,2
CS(=O)(=O)NCC(c1cccnc1)N1CCN(c2ccc(F)cc2)CC1 (centres undefined),-17,i,3,-0.13,45,-1
CCOC(=O)C1C(=O)NC(c2ccccc2)=NC1c1ccc(Cl)cc1 (centres undefined),30,i,1,-0.41,8,1
O=C1N/C(=C/c2cccn2-c2ccccc2)C(=O)N1Cc1ccc(F)cc1,61,i,6,-0.25,-5,1
COc1cc(CNCCO)cc(Br)c1OCc1ccccc1Cl,-30,i,2,0.37,100*,6
COc1ccc(N(C(=O)c2ccco2)S(=O)(=O)c2cc(Cl)c(Cl)cc2Cl)cc1,10,i,33*,0.45,6,.
